Values after ≈ are worked out from the molar mass of the structure shown. Active and inactive are the calls of the source. Where a SMILES comes first, the peptide text is derived from it. Bridges are numbered along the chain shown (N, C = ends). [ ]: non-standard residue; d: D form. Dab = NCC[C@H](N)C(=O)O
Columns and labels:
[1] = Metabolic stability in mouse liver microsomes assessed as compound remaining at 25 uM after 60 mins by HPLC analysis in presence of NADPH; type: ADME; settings: read-out: Stability
In short: (§1)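 Human or mouse liver microsomes at 0.5 mg/mL in 100 mM potassium phosphate pH 7.4 with 3 mM MgCl2, test compound 25 µM final, with or without (control) 2 mM NADPH; 37 °C for one hour, then stopped with equal volume acetonitrile containing 0.1% trifluoroacetic acid. Value: peak area with NADPH relative to no-NADPH control, as percent remaining.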

[2] = Metabolic stability in human liver microsomes assessed as compound remaining at 25 uM after 60 mins by HPLC analysis in presence of NADPH; type: ADME; settings: read-out: Stability; in short: as §1
[3] = Inhibition of mouse liver microsome CYP3A4 at 3 uM after 10 mins by luminescence assay; type: ADME; settings: microsomes
Escherichia coli [4] = experiment: Inhibition of lactose permease-dependent [3H]TMG uptake in Escherichia coli HN1157 up to 20 uM
In short: (§2)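 Proton motive force probed in E. coli HN1157 by LacY permease-mediated accumulation of [methyl-3H] thiogalactopyranoside (stock 1 mCi/ml, 7 Ci/mmol), compounds tested at concentrations up to 20 µM.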

Escherichia coli [5] = experiment: Inhibition of multidrug resistance efflux pump in Escherichia coli assessed as concentration required to reduce levofloxacin MIC by 4-fold by checkerboard assay
HeLa = experiment: Cytotoxicity against human HeLa cells; type: cell-based
[6] = Aqueous solubility of the compound by nephlometric method; type: physicochemical
In short: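 Maximum solubility in water, measured by nephelometry.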

Escherichia coli [7] = experiment: Inhibition of multidrug resistance efflux pump in wild-type Escherichia coli AB1157 assessed as concentration required to reduce piperacillin MIC by 4-fold by checkerboard assay
Escherichia coli [8] = experiment: Antibacterial activity against Escherichia coli at 100 uM; type: functional, organism-based
Escherichia coli [9] = experiment: Inhibition of lactose permease in Escherichia coli HN1157 assessed as [3H]TMG accumulation up to 20 uM relative to control; in short: as §2
Escherichia coli [10] = experiment: Effect on outer membrane permeability in AcrAB-deficient Escherichia coli HN1159 assessed as influx of nitrocefin at 20 uM; type: functional
Escherichia coli [11] = experiment: Antibacterial activity against TolC-deficient Escherichia coli AB1157; type: functional
In short: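 MIC determined following CLSI guidelines, with modifications from the authors' earlier work, in the TolC-deficient mutant of E. coli AB1157.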

Escherichia coli [12] = experiment: Antibacterial activity against wild-type Escherichia coli AB1157; type: functional
In short: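 MIC determined according to CLSI guidelines, with modifications described in earlier work.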

Escherichia coli [13] = experiment: Effect on outer membrane permeability in AcrAB-deficient Escherichia coli HN1159 assessed as influx of nitrocefin at 20 ug/ml; type: functional
Escherichia coli [14] = experiment: Inhibition of lactose permease in Escherichia coli HN1157 assessed as [3H]TMG accumulation up to 100 uM relative to control
Enterobacteriaceae = experiment: Antimicrobial activity against Enterobacteriaceae; type: functional

## CC(=O)Nc1ccc(CCSc2nc(N3CC(C)OC(C)C3)c3c(c2C#N)CC(C)(C)OC3)cc1 (centres undefined)
[1]
  remaining at 1 h, 25 µM: 0%
[2]
  remaining at 1 h, 25 µM: 37%
[3]
  inhibition (INH): 61%
Escherichia coli [4]
  inhibition: inactive
Escherichia coli [5]
  INH: 0.1 µM
HeLa
  CC50: 60.5 µM
[6]
  solubility kinetic: 50 µM (≈ 24.7 µg/mL)
Escherichia coli [7]
  INH: 0.1 µM
Escherichia coli [8]
  Activity: inactive
Escherichia coli [9]
  [3H]TMG accumulation relative to control: 97%
Escherichia coli [10]
  Activity: 100%

## COCCN1CCN(c2nc(SCCc3ccccn3)c(C#N)c3c2COC(C)(C)C3)CC1
[1]
  remaining at 1 h, 25 µM: 3%
[2]
  remaining at 1 h, 25 µM: 0%
[3]
  inhibition (INH): 14%
Escherichia coli [5]
  INH: 12.5 µM
HeLa
  CC50: > 100 µM
[6]
  solubility kinetic: ≥ 100 µM
Escherichia coli [7]
  INH: 3.1 µM
Escherichia coli [8]
  Activity: inactive

## CCN1CCN(C(=O)N[C@@H](C(=O)N[C@@H]2C(=O)N3[C@@H]2SC(C)(C)[C@@H]3C(=O)O)c2ccccc2)C(=O)C1=O [PIPERACILLIN]
Escherichia coli [11]
  MIC: 0.125 µM (≈ 0.0647 µg/mL)
Escherichia coli [12]
  MIC: 4 µM (≈ 2.07 µg/mL)

## COCCN1CCN(c2nc(SCCc3ccc(OC)cc3)c(C#N)c3c2COC(C)(C)C3)CC1
[1]
  remaining at 1 h, 25 µM: 17%
[3]
  inhibition (INH): 42%
Escherichia coli [4]
  inhibition: inactive
Escherichia coli [5]
  INH: 6.3 µM
HeLa
  CC50: 34.8 µM
[6]
  solubility kinetic: ≥ 100 µM
Escherichia coli [7]
  INH: 3.1 µM
Escherichia coli [8]
  Activity: inactive
Escherichia coli [9]
  [3H]TMG accumulation relative to control: 103%
Escherichia coli [10]
  Activity: 94%

## CC1CN(c2nc(SCCc3ccc(N)cc3)c(C#N)c3c2COC(C)(C)C3)CC(C)O1 (centres undefined)
[1]
  remaining at 1 h, 25 µM: 72%
[2]
  remaining at 1 h, 25 µM: 76%
[3]
  inhibition (INH): 59%
Escherichia coli [4]
  inhibition: inactive
Escherichia coli [5]
  INH: 0.8 µM
HeLa
  CC50: 52.2 µM
[6]
  solubility kinetic: 12 µM (≈ 5.43 µg/mL)
Escherichia coli [7]
  INH: 0.8 µM
Escherichia coli [8]
  Activity: inactive
Escherichia coli [9]
  [3H]TMG accumulation relative to control: 100%
Escherichia coli [10]
  Activity: 102%

## CC1CN(c2nc(SCCc3ccc(NC(=O)C(F)(F)F)cc3)c(C#N)c3c2COC(C)(C)C3)CC(C)O1 (centres undefined)
[1]
  remaining at 1 h, 25 µM: 0%
[2]
  remaining at 1 h, 25 µM: 90%
[3]
  inhibition (INH): 66%
Escherichia coli [5]
  INH: 1.6 µM
HeLa
  CC50: 64 µM
[6]
  solubility kinetic: 12.5 µM (≈ 6.86 µg/mL)
Escherichia coli [7]
  INH: 1.6 µM
Escherichia coli [8]
  Activity: inactive

## COCCN1CCN(c2nc(SCCc3ccccc3)c(C#N)c3c2COC(C)(C)C3)CC1
[1]
  remaining at 1 h, 25 µM: 0%
[2]
  remaining at 1 h, 25 µM: 0%
[3]
  inhibition (INH): 18%
Escherichia coli [5]
  INH: 6.3 µM
HeLa
  CC50: 34.2 µM
[6]
  solubility kinetic: 50 µM (≈ 23.3 µg/mL)
Escherichia coli [7]
  INH: 0.4 µM
Escherichia coli [8]
  Activity: inactive

## CC1(C)Cc2c(C#N)c(SCc3ccccc3)nc(N3CCOCC3)c2CO1
Escherichia coli [4]
  inhibition: inactive
Escherichia coli [5]
  INH: > 100 µM
Escherichia coli [7]
  INH: > 100 µM
Escherichia coli [8]
  Activity: inactive

## COc1cccc(CCSc2nc(N3CCOCC3)c3c(c2C#N)CC(C)(C)OC3)c1
[1]
  remaining at 1 h, 25 µM: 0%
[2]
  remaining at 1 h, 25 µM: 8%
[3]
  inhibition (INH): 29%
Escherichia coli [4]
  inhibition: inactive
Escherichia coli [5]
  INH: 2.4 µM
HeLa
  CC50: > 100 µM
[6]
  solubility kinetic: 50 µM (≈ 22 µg/mL)
Escherichia coli [7]
  INH: 1.6 µM
Escherichia coli [8]
  Activity: inactive
Escherichia coli [9]
  [3H]TMG accumulation relative to control: 99%
Escherichia coli [10]
  Activity: 94%

## CC(C)C[C@@H]1NC(=O)[C@@H](Cc2ccccc2)NC(=O)[C@H](CCN)NC(=O)[C@@H](NC(=O)[C@H](CCN)NC(=O)[C@@H](N)[C@@H](C)O)CCNC(=O)[C@H]([C@@H](C)O)NC(=O)[C@H](CCN)NC(=O)[C@H](CCN)NC1=O [POLYMYXIN B NONAPEPTIDE] (H-T[Dab][Dab][Dab][dF]L[Dab][Dab]T; lactam 3-C)
Escherichia coli [13]
  Activity: 162%

## C[C@H]1COc2c(N3CCN(C)CC3)c(F)cc3c(=O)c(C(=O)O)cn1c23 [LEVOFLOXACIN]
Escherichia coli [11]
  MIC: 0.016 µM (≈ 0.00578 µg/mL)
Escherichia coli [12]
  MIC: 0.063 µM (≈ 0.0228 µg/mL)

## N#CC(C#N)=NNc1cccc(Cl)c1
Escherichia coli [14]
  inhibition: 3%

## C=CC(=O)Nc1ccc(CCSc2nc(N3CC(C)OC(C)C3)c3c(c2C#N)CC(C)(C)OC3)cc1 (centres undefined)
[1]
  remaining at 1 h, 25 µM: 49%
[2]
  remaining at 1 h, 25 µM: 100%
Escherichia coli [4]
  inhibition: inactive
Escherichia coli [5]
  INH: 0.1 µM
HeLa
  CC50: 62.4 µM
[6]
  solubility kinetic: 25 µM (≈ 12.7 µg/mL)
Escherichia coli [7]
  INH: 0.05 µM
Escherichia coli [8]
  Activity: inactive
Escherichia coli [9]
  [3H]TMG accumulation relative to control: 99%
Escherichia coli [10]
  Activity: 89%

## CC1CN(c2nc(SCCc3ccc(NC(=O)OC(C)(C)C)cc3)c(C#N)c3c2COC(C)(C)C3)CC(C)O1 (centres undefined)
[1]
  remaining at 1 h, 25 µM: 66%
[2]
  remaining at 1 h, 25 µM: 59%
[3]
  inhibition (INH): 0%
Escherichia coli [4]
  inhibition: inactive
Escherichia coli [5]
  INH: 0.8 µM
HeLa
  CC50: > 100 µM
[6]
  solubility kinetic: 100 µM (≈ 55.3 µg/mL)
Escherichia coli [7]
  INH: 0.4 µM
Escherichia coli [8]
  Activity: inactive
Escherichia coli [10]
  Activity: 99%

## CC1(C)Cc2c(C#N)c(SCCc3ccccc3)nc(N3CCOCC3)c2CO1
[1]
  remaining at 1 h, 25 µM: 0%
[2]
  remaining at 1 h, 25 µM: 0%
Escherichia coli [4]
  inhibition: inactive
Escherichia coli [5]
  INH: 3.1 µM
HeLa
  CC50: > 100 µM
[6]
  solubility kinetic: 12 µM (≈ 4.91 µg/mL)
Escherichia coli [7]
  INH: 3.1 µM
Escherichia coli [8]
  Activity: inactive
Enterobacteriaceae
  MIC: ≥ 100 µM
Escherichia coli [9]
  [3H]TMG accumulation relative to control: 102%
Escherichia coli [10]
  Activity: 90%

## CC1CN(c2nc(SCCc3cccnc3)c(C#N)c3c2COC(C)(C)C3)CC(C)O1 (centres undefined)
[1]
  remaining at 1 h, 25 µM: 19%
[2]
  remaining at 1 h, 25 µM: 53%
[3]
  inhibition (INH): 0%
Escherichia coli [4]
  inhibition: inactive
Escherichia coli [5]
  INH: 12.5 µM
HeLa
  CC50: 42.6 µM
[6]
  solubility kinetic: ≥ 100 µM
Escherichia coli [7]
  INH: 3.1 µM
Escherichia coli [8]
  Activity: inactive
Escherichia coli [10]
  Activity: 86%

## COc1ccc(CCSc2nc(N3CCOCC3)c3c(c2C#N)CC(C)(C)OC3)cc1OC
[1]
  remaining at 1 h, 25 µM: 5%
[2]
  remaining at 1 h, 25 µM: 21%
[3]
  inhibition (INH): 49%
Escherichia coli [5]
  INH: 1.3 µM
HeLa
  CC50: 69.4 µM
[6]
  solubility kinetic: 25 µM (≈ 11.7 µg/mL)
Escherichia coli [7]
  INH: 0.8 µM
Escherichia coli [8]
  Activity: inactive

## CC1CN(c2nc(SCCc3ccc(NC(=N)N)cc3)c(C#N)c3c2COC(C)(C)C3)CC(C)O1 (centres undefined)
[1]
  remaining at 1 h, 25 µM: 90%
[2]
  remaining at 1 h, 25 µM: 90%
[3]
  inhibition (INH): 9%
Escherichia coli [4]
  inhibition: inactive
Escherichia coli [5]
  INH: 0.8 µM
HeLa
  CC50: 12 µM
[6]
  solubility kinetic: 100 µM (≈ 49.5 µg/mL)
Escherichia coli [7]
  INH: 0.8 µM
Escherichia coli [8]
  Activity: inactive
Escherichia coli [9]
  [3H]TMG accumulation relative to control: 86%

## COCCN1CCN(c2nc(SCCc3ccc(OC)c(OC)c3)c(C#N)c3c2COC(C)(C)C3)CC1
[1]
  remaining at 1 h, 25 µM: 13%
[2]
  remaining at 1 h, 25 µM: 20%
[3]
  inhibition (INH): 48%
Escherichia coli [4]
  inhibition: inactive
Escherichia coli [5]
  INH: 1.6 µM
HeLa
  CC50: 38.8 µM
[6]
  solubility kinetic: ≥ 100 µM
Escherichia coli [7]
  INH: 0.4 µM
Escherichia coli [8]
  Activity: inactive
Escherichia coli [9]
  [3H]TMG accumulation relative to control: 100%
Escherichia coli [10]
  Activity: 100%

## CC1CN(c2nc(SCCc3cccc(F)c3)c(C#N)c3c2COC(C)(C)C3)CC(C)O1 (centres undefined)
Escherichia coli [4]
  inhibition: inactive
Escherichia coli [5]
  INH: 1.6 µM
HeLa
  CC50: > 100 µM
Escherichia coli [7]
  INH: 1.6 µM
Escherichia coli [8]
  Activity: inactive
Escherichia coli [9]
  [3H]TMG accumulation relative to control: 103%
Escherichia coli [10]
  Activity: 99%
